Drawing on PubChem BioAssay AID1747 (Sanford-Burnham Center for Chemical Genomics, 2009), this text covers cytotoxicity with TRAIL and cytotoxicity for 3 compounds.

For this test, the system named is MDA-MB-435 + TRAIL, ATPlite cytotoxicity, 24 h. The test can be described thus: TRAIL sensitizers in resistant cancer line – cell-based, MDA-MB-435, ATPlite luminescence, 24 h, confirmation (AID 1747). As to conditions: stronger effect = higher value; for cytotoxicity: compound alone, no TRAIL. Put shortly: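 Material: TRAIL-resistant human MDA-MB-435 cancer cells | Reagent: TRAIL at 30 ng/mL final | Dosing: Compound 1.25–5 µM final | Times: 4 h compound pretreatment, 24 h TRAIL, 37 °C | Detection: ATPlite luminescence reporting cellular ATP content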

The mark [1] stands for this setting: compound plus TRAIL, at 1.25 µM.

With `CSc1nc(-c2ccccc2)nc(C(Cl)Cl)n1`, the cytotoxicity with TRAIL (at 5 µM) was 82%; the cytotoxicity with TRAIL under setting [1] is 44%; the cytotoxicity with TRAIL (compound plus TRAIL, at 2.5 µM) turned out to be 58%. Moreover, the cytotoxicity (at 5 µM) is 0%.

Turning to `CCSc1nc(-c2ccccc2)nc(C(Cl)Cl)n1`, the cytotoxicity with TRAIL is, setting by setting: (at 5 µM) 73%; under setting [1], 28%; (compound plus TRAIL, at 2.5 µM) 45%. Further, the cytotoxicity (at 5 µM) is 0%.

For the compound `CSc1nc(-c2ccc(C)cc2)nc(C(Cl)Cl)n1`, the cytotoxicity with TRAIL was 71% (at 5 µM); 43% under setting [1]; 60% (compound plus TRAIL, at 2.5 µM). Further, for the setting “at 5 µM”, the cytotoxicity was found to be 0%.
